This passage reports MIC and ED50 results from ChEMBL document CHEMBL1122831, “Synthesis and structure-activity relationships of novel arylfluoroquinolone antibacterial agents” (1985).

A word on the MIC: it is the smallest concentration in the dilution series that meets the test's criterion for growth inhibition. For orientation: ED50 means the midpoint of the dose-response relation.

≈ marks a conversion by molar mass, not a printed value.

Type in all cases: functional
In experiment [1] the test system is Escherichia coli. Put plainly: Compound was evaluated for inhibitory activity against Escherichia coli Juhl (in vivo). The conditions noted are these: in the assay text read “in vitro” for “in vivo”.
The subject of another experiment is Enterococcus faecium. Description: Minimum inhibition concentration in vitro determined against Streptococcus faecium ATCC 8043. Put shortly: (§1)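 Agar dilution on brain-heart infusion (BHI) agar with twofold dilutions from a 2000 µg/mL stock, giving final test concentrations of 200-0.005 µg/mL. Organisms were grown overnight in BHI broth at 36 °C, and about 10⁴ organisms were inoculated per plate. Plates were incubated 18 h at 36 °C. MIC was the lowest concentration with no visible growth.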

For experiment [2], the system named is Staphylococcus aureus. Put plainly: Minimum inhibition concentration in vitro determined against Staphylococcus aureus CMX 686B. Put shortly:
as §1

For experiment [3], the system named is Pseudomonas aeruginosa. Description: Minimum inhibition concentration in vitro determined against Pseudomona aeruginosa K799/WT. Put shortly: as §1
In experiment [4] the test system is Escherichia coli. Put plainly: Minimum inhibition concentration in vitro determined against Escherichia coli juhl. A digest of the protocol:
as §1

In another experiment the test system is Klebsiella pneumoniae. Description: Minimum inhibition concentration in vitro determined against Klebsiella pneumoniae 8045. Put shortly: as §1
The test system of experiment [5] is Mus musculus. Put plainly: In vivo inhibitory activity against Escherichia coli Juhl after peroral administration in mice. As to conditions: po. Put shortly:
(§2)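 Female CF-1 mice (~20 g) were infected ip with 0.5 mL of an 18-h BHI culture of E. coli Juhl in 5% hog gastric mucin at 100× LD50. The LD50 had been set beforehand by 10-fold dilutions and Reed-Muench. Compound in water or dilute NaOH was given sc or po, split equally at 1 and 5 h post-infection. Groups of 10 mice got ≥3 doses, with 10 untreated controls. ED50 was calculated from day-6 cumulative mortality by trimmed Logit.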

The subject of experiment [6] is Pseudomonas aeruginosa. Description: Minimum inhibition concentration in vitro determined against Pseudomona aeruginosa 5007. Put shortly: as §1
Experiment [7] concerns Mus musculus. Description: In vivio inhibitory activity against Escherichia coli Juhl after subcutaneous administration in mice. As to conditions: sc. Put shortly:
as §2

A further experiment concerns Acinetobacter. Description: Minimum inhibition concentration in vitro determined against Acinetobacter sp CMX669. A digest of the protocol: as §1
The test system of experiment [8] is Staphylococcus aureus. Description: Minimum inhibition concentration in vitro determined against Staphylococcus aureus ATCC 6538P. A digest of the protocol:
as §1

The subject of experiment [9] is Staphylococcus epidermidis. Description: Minimum inhibition concentration in vitro determined against Staphylococcus epidermidis 3519. Put shortly: as §1
Another experiment has as its system Klebsiella aerogenes. Put plainly: Minimum inhibition concentration in vitro determined against Enterobacteri aerogenes ATCC 13048. Put shortly:
as §1

Another experiment relates to Streptococcus pyogenes. Description: Minimum inhibition concentration in vitro determined against Streptococcus pyogenes 930. A digest of the protocol: as §1
The subject of experiment [10] is Mus musculus. Put plainly: In vivo inhibitory activity of teh compound against Escherichia coli Juhl after peroral administration in mice. The conditions noted are these: po. Put shortly:
as §2

The mark [11] stands for this setting: Escherichia coli, read-out: MIC.

Regarding `CN1CCN(c2cc3c(cc2F)c(=O)c(C(=O)O)cn3-c2ccc(F)cc2)CC1` [DIFLOXACIN], the MIC in the experiment on Escherichia coli [1] was determined as 0.2 µg/mL (≈ 0.501 µM); against Enterococcus faecium it was 1.56 µg/mL (≈ 3.91 µM); with Staphylococcus aureus [2] it was 0.2 µg/mL (≈ 0.501 µM); in the experiment with Pseudomonas aeruginosa [3] it was 1.56 µg/mL (≈ 3.91 µM); with Escherichia coli [4] (setting [11]) it was 0.2 µg/mL (≈ 0.501 µM); against Klebsiella pneumoniae it was 0.1 µg/mL (≈ 0.25 µM). Moreover, the MIC with Pseudomonas aeruginosa [6] amounted to 1.56 µg/mL (≈ 3.91 µM); in the experiment on Acinetobacter, 0.2 µg/mL (≈ 0.501 µM); against Staphylococcus aureus [8], 0.2 µg/mL (≈ 0.501 µM); in experiment [9], 0.39 µg/mL (≈ 0.976 µM); against Klebsiella aerogenes, 0.78 µg/mL (≈ 1.95 µM); against Streptococcus pyogenes, 1.56 µg/mL (≈ 3.91 µM). The ED50 in the experiment on Mus musculus [5] is 3.1 mg/kg; in the experiment on Mus musculus [7] it was 1.6 mg/kg.
Consider `CCn1cc(C(=O)O)c(=O)c2cc(F)c(N3CCNCC3)cc21` [NORFLOXACIN], for which the minimum inhibitory concentration (MIC) against Enterococcus faecium was found to be 0.78 µg/mL (≈ 2.44 µM); against Staphylococcus aureus [2], 0.78 µg/mL (≈ 2.44 µM); against Pseudomonas aeruginosa [3], 0.39 µg/mL (≈ 1.22 µM); against Escherichia coli [4], 0.1 µg/mL (≈ 0.313 µM); with Escherichia coli [4] (setting [11]), 0.1 µg/mL (≈ 0.313 µM); in the experiment with Klebsiella pneumoniae, 0.1 µg/mL (≈ 0.313 µM). Besides, the MIC against Pseudomonas aeruginosa [6] turned out to be 0.39 µg/mL (≈ 1.22 µM); with Acinetobacter it was 6.2 µg/mL (≈ 19.4 µM); against Staphylococcus aureus [8] it was 0.78 µg/mL (≈ 2.44 µM); in [9], 1.56 µg/mL (≈ 4.89 µM); against Klebsiella aerogenes, 0.2 µg/mL (≈ 0.626 µM); against Streptococcus pyogenes, 3.1 µg/mL (≈ 9.71 µM). Further, the values for the 50% effective dose (ED50) in the experiment with Mus musculus [5] and in the experiment on Mus musculus [7] were 15.1 mg/kg and 0.6 mg/kg, respectively.
Regarding `O=C(O)c1cn(-c2ccc(F)cc2)c2cc(N3CCNCC3)c(F)cc2c1=O` [SARAFLOXACIN], the minimum inhibitory concentration (MIC) in the experiment with Escherichia coli [1] turned out to be 0.05 µg/mL (≈ 0.13 µM); with Enterococcus faecium, 1.56 µg/mL (≈ 4.05 µM); in the experiment on Staphylococcus aureus [2] it was 0.2 µg/mL (≈ 0.519 µM); against Pseudomonas aeruginosa [3] it was 0.39 µg/mL (≈ 1.01 µM); in the experiment with Escherichia coli [4] (setting [11]) it was 0.05 µg/mL (≈ 0.13 µM); in the experiment on Klebsiella pneumoniae, 0.02 µg/mL (≈ 0.0519 µM). Further, the MIC in the experiment on Pseudomonas aeruginosa [6] is 0.39 µg/mL (≈ 1.01 µM); in the experiment on Acinetobacter it was 0.2 µg/mL (≈ 0.519 µM); in the experiment with Staphylococcus aureus [8] it was 0.2 µg/mL (≈ 0.519 µM); in [9], 0.39 µg/mL (≈ 1.01 µM); with Klebsiella aerogenes, 0.2 µg/mL (≈ 0.519 µM); with Streptococcus pyogenes, 0.78 µg/mL (≈ 2.02 µM). Also, the median effective dose (ED50) in the experiment with Mus musculus [7] worked out at 0.6 mg/kg; with Mus musculus [10] it was 4.3 mg/kg.
For `CN(C)C1CCN(c2cc3c(cc2F)c(=O)c(C(=O)O)cn3-c2ccc(F)cc2)CC1`, the minimum inhibitory concentration (MIC) with Enterococcus faecium turned out to be 3.1 µg/mL (≈ 7.25 µM); in the experiment with Staphylococcus aureus [2] it was 0.39 µg/mL (≈ 0.912 µM); against Pseudomonas aeruginosa [3] it was 3.1 µg/mL (≈ 7.25 µM); in the experiment with Escherichia coli [4] (setting [11]) it was 0.39 µg/mL (≈ 0.912 µM); in the experiment with Klebsiella pneumoniae, 0.39 µg/mL (≈ 0.912 µM); with Pseudomonas aeruginosa [6], 3.1 µg/mL (≈ 7.25 µM). Also, the MIC worked out at 0.78 µg/mL (≈ 1.82 µM) in the experiment on Acinetobacter; 0.39 µg/mL (≈ 0.912 µM) against Staphylococcus aureus [8]; 0.78 µg/mL (≈ 1.82 µM) in [9]; 0.78 µg/mL (≈ 1.82 µM) with Klebsiella aerogenes; 1.56 µg/mL (≈ 3.65 µM) in the experiment on Streptococcus pyogenes.
On to `CN1CCN(c2cc3c(cc2F)c(=O)c(C(=O)O)cn3-c2ccc(F)cc2F)CC1`, for which the minimal inhibitory concentration (MIC) was 0.78 µg/mL (≈ 1.87 µM) against Enterococcus faecium; 0.1 µg/mL (≈ 0.24 µM) in the experiment on Staphylococcus aureus [2]; 1.56 µg/mL (≈ 3.74 µM) in the experiment on Pseudomonas aeruginosa [3]; 0.2 µg/mL (≈ 0.479 µM) in the experiment on Escherichia coli [4] (setting [11]); 0.1 µg/mL (≈ 0.24 µM) in the experiment on Klebsiella pneumoniae; 1.56 µg/mL (≈ 3.74 µM) against Pseudomonas aeruginosa [6]. Also, the MIC with Acinetobacter was 0.1 µg/mL (≈ 0.24 µM); against Staphylococcus aureus [8], 0.1 µg/mL (≈ 0.24 µM); in [9] it was 0.39 µg/mL (≈ 0.934 µM); against Klebsiella aerogenes, 0.39 µg/mL (≈ 0.934 µM); against Streptococcus pyogenes, 0.78 µg/mL (≈ 1.87 µM).
With `O=C(O)c1cn(-c2ccc(F)cc2)c2cc(N3CCOCC3)c(F)cc2c1=O`, the MIC against Enterococcus faecium came out at 1.56 µg/mL (≈ 4.04 µM); against Staphylococcus aureus [2], 0.1 µg/mL (≈ 0.259 µM); against Pseudomonas aeruginosa [3], 3.1 µg/mL (≈ 8.02 µM); in the experiment with Escherichia coli [4] (setting [11]) it was 0.39 µg/mL (≈ 1.01 µM); with Klebsiella pneumoniae, 0.39 µg/mL (≈ 1.01 µM); against Pseudomonas aeruginosa [6], 3.1 µg/mL (≈ 8.02 µM). In addition, the minimum inhibitory concentration (MIC) is 0.78 µg/mL (≈ 2.02 µM) with Acinetobacter; 0.1 µg/mL (≈ 0.259 µM) in the experiment on Staphylococcus aureus [8]; 0.2 µg/mL (≈ 0.518 µM) in [9]; 0.78 µg/mL (≈ 2.02 µM) in the experiment with Klebsiella aerogenes; 1.56 µg/mL (≈ 4.04 µM) in the experiment on Streptococcus pyogenes.
`O=C(O)c1cn(-c2ccc(F)cc2)c2cc(N3CCC(O)C3)c(F)cc2c1=O` (stereo unspecified): the MIC against Enterococcus faecium is 1.56 µg/mL (≈ 4.04 µM); in the experiment on Staphylococcus aureus [2] it was less than 0.1 µg/mL; in the experiment on Pseudomonas aeruginosa [3], 3.1 µg/mL (≈ 8.02 µM); in the experiment with Escherichia coli [4] (setting [11]) it was 0.2 µg/mL (≈ 0.518 µM); in the experiment with Klebsiella pneumoniae, 0.2 µg/mL (≈ 0.518 µM); with Pseudomonas aeruginosa [6] it was 3.1 µg/mL (≈ 8.02 µM). For the same compound, the minimum inhibitory concentration (MIC) is 0.39 µg/mL (≈ 1.01 µM) in the experiment with Acinetobacter; less than 0.1 µg/mL in the experiment with Staphylococcus aureus [8]; 0.2 µg/mL (≈ 0.518 µM) in [9]; 0.78 µg/mL (≈ 2.02 µM) with Klebsiella aerogenes; 1.56 µg/mL (≈ 4.04 µM) against Streptococcus pyogenes.
